A word on the IC50: it is the point on the concentration scale where inhibition reaches its midpoint.

The structures appear in SMILES notation. Active and inactive are the calls of the source. The calls are words filed in the database; no cut-off is given here.

Here are results for 2 compounds from ChEMBL document CHEMBL3585248, “Amorfrutins Are Natural PPARγ Agonists with Potent Anti-inflammatory Properties” (J Nat Prod, 2015).

Series [1] has as its system HT-29. Nature of the series: Cytotoxicity against human HT-29 cells assessed as cell viability up to 5 uM after 54 hrs by CytoTox-Glo assay. It is filed as cell-based. To be noted: ht-29, 54 h.
Series [2] relates to HT-29. The experiment in a line: Cytotoxicity against human HT-29 cells assessed as reduction in cell viability after 54 hrs by CytoTox-Glo assay. The settings on record: HT-29, 54 h.
Series [3] concerns HT-29. Nature of the series: Cytotoxicity against human HT-29 cells assessed as cell viability at 10 uM after 54 hrs by CytoTox-Glo assay. The settings on record: ht-29, 54 h. It is filed as cell-based.
Series [4] has as its target T1, Peroxisome proliferator-activated receptor gamma (Homo sapiens) (UniProt P37231).
T1 sequence (whole entry): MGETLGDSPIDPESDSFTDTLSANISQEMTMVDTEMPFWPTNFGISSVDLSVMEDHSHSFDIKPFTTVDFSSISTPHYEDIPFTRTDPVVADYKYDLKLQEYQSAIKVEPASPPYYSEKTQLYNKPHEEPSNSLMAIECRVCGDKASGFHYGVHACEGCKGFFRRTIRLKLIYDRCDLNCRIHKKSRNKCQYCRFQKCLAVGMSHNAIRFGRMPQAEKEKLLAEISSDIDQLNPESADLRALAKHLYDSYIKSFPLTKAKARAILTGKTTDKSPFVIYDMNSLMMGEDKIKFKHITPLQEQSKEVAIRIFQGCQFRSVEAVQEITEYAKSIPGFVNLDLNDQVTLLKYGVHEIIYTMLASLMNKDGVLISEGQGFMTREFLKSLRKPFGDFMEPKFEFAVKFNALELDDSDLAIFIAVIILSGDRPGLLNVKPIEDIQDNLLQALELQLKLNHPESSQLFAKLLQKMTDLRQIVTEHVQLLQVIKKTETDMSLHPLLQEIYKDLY
The experiment in a line: Agonist activity at PPARgamma in human HT29 cells assessed as reduction in TNFalpha-induced COX2 gene expression at 10 uM after 48 hrs by real-time qPCR analysis. It counts as cell-based. To be noted: HT-29. The essentials:
(§1)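 HT-29 cells pretreated 48 h with 10 μM compound in 0.1% DMSO, then stimulated 6 h with 1 ng/mL TNF-α. Total RNA isolated with DNase digestion, reverse-transcribed, then SYBR Green qPCR run for 40 cycles. Expression normalized to GAPDH by 2−ΔΔCt and reported relative to DMSO-treated cells. Biological triplicates, mean ± SD; one-way ANOVA with Dunnett's test.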
On the technique in general: In qPCR the cycle at which signal appears reflects the starting amount.

Series [5] concerns the target T1, Peroxisome proliferator-activated receptor gamma (Homo sapiens). The experiment in a line: Agonist activity at PPARgamma in human HT29 cells assessed as reduction in TNFalpha-induced GROalpha gene expression at 10 uM after 48 hrs by real-time qPCR analysis. It is filed as cell-based. To be noted: HT-29. The essentials:
as §1

Series [6] shares this target. The experiment in a line: Agonist activity at PPARgamma in human HT29 cells assessed as reduction in TNFalpha-induced IL8 gene expression at 10 uM after 48 hrs by real-time qPCR analysis. It is filed as cell-based. The settings on record: HT-29. The essentials: as §1
The target is the same in series [7]. The experiment in a line: Agonist activity at PPARgamma in human HT29 cells assessed as reduction in TNFalpha-induced MIP3alpha gene expression at 10 uM after 48 hrs by real-time qPCR analysis. To be noted: HT-29. It is filed as cell-based. The gist of the method:
as §1

Series [8] has the same target. The experiment in a line: Agonist activity at PPARgamma in human HT29 cells assessed as reduction in TNFalpha-induced GROgamma gene expression at 10 uM after 48 hrs by real-time qPCR analysis. To be noted: HT-29. It is filed as cell-based. The gist of the method:
as §1

For series [9] the target is unchanged. The experiment in a line: Agonist activity at PPARgamma in human HT29 cells assessed as reduction in TNFalpha-induced IL-1beta gene expression at 10 uM after 48 hrs by real-time qPCR analysis. It is filed as cell-based. To be noted: HT-29. The gist of the method:
as §1

For series [10] the target is unchanged. Nature of the series: Agonist activity at PPARgamma in human HT29 cells assessed as reduction in TNFalpha-induced IL8 gene expression in PPARgamma knockdown human HT29 cells at 10 uM after 48 hrs by real-time qPCR analysis. It is filed as cell-based. To be noted: HT-29. The essentials: (§2)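 PPARγ knocked down in HT-29 cells by transfection with 30 nM siRNA, with negative-control siRNA alongside. Cells then given 10 μM compound for 48 h and 1 ng/mL TNF-α for 6 h. Marker mRNA measured by SYBR Green qPCR, normalized to GAPDH by 2−ΔΔCt. Biological triplicates.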

For series [11] the target is unchanged. The experiment in a line: Agonist activity at PPARgamma in human HT29 cells assessed as reduction in TNFalpha-induced GROalpha gene expression in PPARgamma knockdown human HT29 cells at 10 uM after 48 hrs by real-time qPCR analysis. It counts as cell-based. The settings on record: HT-29. The gist of the method: as §2
The target is the same in series [12]. The experiment in a line: Agonist activity at PPARgamma in human HT29 cells assessed as reduction in TNFalpha-induced COX2 gene expression in PPARgamma knockdown human HT29 cells at 10 uM after 48 hrs by real-time qPCR analysis. It is filed as cell-based. The settings on record: HT-29. The gist of the method: as §2
Series [13] shares this target. Nature of the series: Agonist activity at PPARgamma in human HT29 cells assessed as reduction in TNFalpha-induced MIP3alpha gene expression in PPARgamma knockdown human HT29 cells at 10 uM after 48 hrs by real-time qPCR analysis. It is filed as cell-based. The settings on record: HT-29. The gist of the method: as §2
The target is the same in series [14]. The experiment in a line: Agonist activity at PPARgamma in human HT29 cells assessed as reduction in TNFalpha-induced MIP3alpha gene expression in at 10 uM after 48 hrs by ELISA. It is filed as cell-based. To be noted: HT-29. The gist of the method: (§3)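 HT-29 cells in DMEM-F12 with 5% FBS, seeded a day ahead; 10 μM compound or 0.1% DMSO control for 48 h, then 1 ng/mL TNF-α for 6 h. Culture supernatants centrifuged at 4 °C, stored at −80 °C. Secreted MIP-3α/CCL20, IL-8 and GRO-α quantified by ELISA. Mean ± SD; compared with TNF-α alone.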
Background: ELISA stands for enzyme-linked immunosorbent assay.

Series [15] has the same target. Nature of the series: Agonist activity at PPARgamma in human HT29 cells assessed as reduction in TNFalpha-induced IL8 gene expression in at 10 uM after 48 hrs by ELISA. It is filed as cell-based. To be noted: HT-29. The essentials:
as §3

The target is the same in series [16]. The experiment in a line: Agonist activity at PPARgamma in human HT29 cells assessed as reduction in TNFalpha-induced GRO-alpha gene expression in at 10 uM after 48 hrs by ELISA. It is filed as cell-based. To be noted: HT-29. The essentials:
as §3

`COc1cc(CCc2ccccc2)c(C(=O)O)c(O)c1C/C=C(\C)CCC=C(C)C`: the Activity result with HT-29 [1] is reported as “Non-toxic”. For the same compound, the half-maximal inhibitory concentration (IC50) in the series with HT-29 [2] was 30.5 µM.

For `COc1cc(CCc2ccccc2)c(C(=O)O)c(O)c1CC=C(C)C` [AMORFRUTIN A], the Activity result in the series with HT-29 [3] was “Non-toxic”. Besides, the inhibition entry in series [4], in series [5], in [6], in series [7], in [12] and in [13] was “Active” throughout. Besides, the inhibition entry in [8], in [9], in series [10] and in series [11] was “inactive” throughout. The result in series [14], in [15] and in [16] was Active. In the series on HT-29 [2], the IC50 amounted to 50.8 µM.
